Measured values published in ChEMBL document CHEMBL4382250, “Structure-based exploration and pharmacological evaluation of N-substituted piperidin-4-yl-methanamine CXCR4 chemokine receptor antagonists” (Eur J Med Chem, 2019).
Calls of active or inactive are those of the source. The calls are words filed in the database; no cut-off is given here.

Tests used:
[1] = molecular target: T1, C-X-C chemokine receptor type 4 (Homo sapiens, UniProt P61073); experiment: Displacement of [125I]-CXCL12 from human CXCR4 receptor expressed in HEK293T cell membranes at 100 uM after 2 hrs by scintillation counting analysis relative to IT1t
How it was run: (§1)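 Membranes (5 µg/well) from HEK293T transiently transfected with hCXCR4, incubated 2 h at 25 °C with 50 pM ¹²⁵I-CXCL12 in HEPES pH 7.4 buffer with CaCl₂, MgCl₂, NaCl, 1% BSA. Filtration through PEI-soaked GF/C, then scintillation counting. Non-specific binding defined by 10⁻⁵ M IT1t; three-parameter fit for pIC₅₀. Single-point displacement at 100 μM vs IT1t (100%). N = 3, triplicate.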

[2] = molecular target: T1, C-X-C chemokine receptor type 4; experiment: Displacement of [125I]-CXCL12 from human CXCR4 receptor expressed in HEK293T cell membranes after 2 hrs by scintillation counting analysis; how it was run: as §1
[3] = molecular target: T1, C-X-C chemokine receptor type 4; experiment: Displacement of CXCL12-red from human NLuc-tagged CXCR4 receptor expressed in HEK293T cell membranes after 2 hrs by NanoBRET assay
How it was run: (§2)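 Membranes (10 µg/well) from HEK293G cells stably expressing sig-NLuc–CXCR4 (G418-selected), in HBSS pH 7.4. CXCL12-red (50 nM) and competitor added together, 2 h at 37 °C; 10 µM furimazine, emissions at 460 and >610 nm read 5 min later, BRET ratio >610/460. Normalized to buffer (0%) and IT1t (100%); N = 3, triplicate.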

[4] = molecular target: T1, C-X-C chemokine receptor type 4; experiment: Antagonist activity at human DEF3-RLuc fused CXCR4 receptor expressed in HEK293T cells co-expressing DEF3-Beta-arrestin-2-mVenus assessed as inhibition of CXCL12-induced beta-arrestin2 recruitment at 100 uM preincubated for 60 mins followed by CXCL12 addition measured after 20 mins by BRET assay relative to IT1t; type: cell-based
How it was run: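 HEK293T cells transiently co-transfected (PEI) with hCXCR4-RLuc and β-arrestin-2-mVenus, assayed two days later in HBSS. Compound given 60 min before 10 nM CXCL12 with 5 µM coelenterazine-h; RLuc (480 nm) and 540 nm read after 20 min. BRET ratio expressed as fold over vehicle. Single-concentration inhibition at 100 μM, IT1t as 100%. N = 3, triplicate.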

[5] = molecular target: T1, C-X-C chemokine receptor type 4; experiment: Antagonist activity at human DEF3-fused CXCR4 receptor expressed in HEK293T cells co-expressing DAN1-HA-Galphaq/i5 assessed as inhibition of CXCL12-induced IP3 accumulation at 100 uM after 90 mins in presence of [3H]-myo-inositol by scintillation counting analysis relative to IT1t; type: functional, cell-based
How it was run: (§3)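 HEK293T co-transfected (PEI) with CXCR4 and HA-Gαq/i5, moved next day to poly-L-lysine wells and labelled overnight with 1 µCi/mL [³H]-myo-inositol in inositol-free DMEM. Antagonist dilutions with 10 nM CXCL12, 10 mM LiCl, 0.05% BSA in HEPES saline pH 7.4, 1.5 h at 37 °C. InsP isolated on […] columns, then scintillation counted. Single-point at 100 μM vs IT1t; N ≥ 3, triplicate.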

[6] = molecular target: T1, C-X-C chemokine receptor type 4; experiment: Non-competitive antagonist activity at human CXCR4 receptor expressed in HEK293T cells co-expressing galphai1 assessed as inhibition of CXCL12-induced receptor activation up to 100 uM preincubated for 30 mins followed by CXCL12 addition and measured after 20 mins by FRET assay; type: cell-based
How it was run: (§4)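 HEK293T transfected (Effectene) with CXCR4 and a Gαi1 FRET sensor, seeded on poly-D-lysine, read 24 h later at 37 °C in HEPES buffer pH 7.3. Antagonist at 0.1, 1, 10 or 100 µM (final, from DMSO) for 30 min, 5 min pre-read, then increasing CXCL12, FRET read 20 min (ex 420, em 485/540 nm). CXCL12 curves built per antagonist level; 3–5 repeats.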

[7] = molecular target: T1, C-X-C chemokine receptor type 4; experiment: Antagonist activity at human DEF3-fused CXCR4 receptor expressed in HEK293T cells co-expressing DAN1-HA-Galphaq/i5 assessed as inhibition of CXCL12-induced IP3 accumulation after 90 mins in presence of [3H]-myo-inositol by scintillation counting analysis; type: functional, cell-based; how it was run: as §3
[8] = molecular target: T1, C-X-C chemokine receptor type 4; experiment: Antagonist activity at human DEF3-RLuc fused CXCR4 receptor expressed in HEK293T cells co-expressing DEF3-Beta-arrestin-2-mVenus assessed as inhibition of CXCL12-induced beta-arrestin2 recruitment preincubated for 60 mins followed by CXCL12 addition measured after 20 mins by BRET assay; type: cell-based
[9] = molecular target: T1, C-X-C chemokine receptor type 4; experiment: Displacement of CXCL12-red from human NLuc-tagged CXCR4 receptor expressed in HEK293T cell membranes at 100 uM after 2 hrs by NanoBRET assay relative to IT1t; how it was run: as §2
[10] = molecular target: T1, C-X-C chemokine receptor type 4; experiment: Displacement of [125I]-CXCL12 from human CXCR4 receptor expressed in HEK293T cell membranes at 63 uM after 2 hrs by scintillation counting analysis relative to IT1t
How it was run: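 hCXCR4 membranes from transiently transfected HEK293T, competing against ¹²⁵I-CXCL12 at 40 pM, 2 h at 25 °C, filtration and scintillation counting. Percentage displacement by ligand at 63 μM relative to IT1t at 63 μM (100%). N = 3, triplicate.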

[11] = molecular target: T1, C-X-C chemokine receptor type 4; experiment: Competitive antagonist activity at human CXCR4 receptor expressed in HEK293T cells co-expressing galphai1 assessed as inhibition of CXCL12-induced receptor activation up to 100 uM preincubated for 30 mins followed by CXCL12 addition and measured after 20 mins by FRET assay; type: cell-based; how it was run: as §4

T1 sequence (P61073 whole entry): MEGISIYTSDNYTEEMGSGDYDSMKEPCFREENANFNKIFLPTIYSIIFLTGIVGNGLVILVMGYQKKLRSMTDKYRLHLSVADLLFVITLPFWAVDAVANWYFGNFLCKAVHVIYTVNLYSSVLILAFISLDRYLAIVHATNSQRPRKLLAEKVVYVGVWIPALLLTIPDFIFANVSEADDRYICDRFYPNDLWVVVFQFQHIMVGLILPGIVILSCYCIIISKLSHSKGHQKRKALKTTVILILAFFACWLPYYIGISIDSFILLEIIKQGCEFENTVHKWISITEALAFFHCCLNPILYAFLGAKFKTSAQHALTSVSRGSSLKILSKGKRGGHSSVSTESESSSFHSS

Compound: Clc1ccccc1CN1CCC(CNCc2ccc3c(c2)OCO3)CC1
- inhibition [1]: 72%
- IC50 [2]: 251 nM

Compound: NCC1CCN(CC2CCCCC2)CC1
- inhibition [1]: 59%
- IC50 [2]: > 10000 nM

Compound: Oc1ccc(CNCC2CCN(Cc3ccccc3Cl)CC2)cc1
- inhibition [1]: 98%
- IC50 [2]: 316 nM

Compound: Cc1cccc(CNCC2CCN(Cc3c(Cl)cccc3Cl)CC2)c1
- inhibition [1]: 60%
- IC50 [2]: 251 nM

Compound: Cc1ccccc1CN1CCC(CN)CC1
- inhibition [1]: 81%
- IC50 [2]: > 10000 nM

Compound: Cc1cccc(CNCC2CCN(Cc3ccc(Cl)cc3)CC2)c1
- inhibition [1]: 86%
- IC50 [2]: 10000 nM

Compound: Clc1ccccc1CN1CCC(CNCC2CCCCC2)CC1
- inhibition [1]: 77%
- IC50 [2]: 3160 nM

Compound: c1ccc(CNCC2CCN(Cc3ccccc3)CC2)cc1
- inhibition [1]: 72%
- IC50 [2]: 10000 nM

Compound: COc1ccc(CNCC2CCN(Cc3ccccc3Cl)CC2)cc1
- inhibition [1]: 88%
- IC50 [2]: 1260 nM

Compound: NCCC1CCN(Cc2ccccc2Cl)CC1
- inhibition [1]: 56%
- IC50 [2]: > 10000 nM

Compound: Clc1ccccc1CN1CCC(CNCc2cccc(-c3ccccc3)c2)CC1
- IC50 [3]: 631 nM
- inhibition [4]: 102%
- inhibition [5]: 94%
- inhibition [6]: Active
- inhibition [1]: 98%
- IC50 [7]: 1260 nM
- inhibition [7]: Dose-dependent effect
- IC50 [8]: 2510 nM
- inhibition [9]: 98%
- IC50 [2]: 501 nM

Compound: COc1ccccc1CN1CCC(CNCc2cccc(C)c2)CC1
- inhibition [1]: 84%
- IC50 [2]: 794 nM

Compound: NCC1CCN(Cc2ccc(Cl)c(Cl)c2)CC1
- inhibition [1]: 67%
- IC50 [2]: > 10000 nM

Compound: Clc1ccccc1CNCC1CCN(Cc2ccccc2Cl)CC1
- inhibition [1]: 80%
- IC50 [2]: 200 nM

Compound: Clc1ccc(CNCC2CCN(Cc3ccccc3Cl)CC2)cc1
- inhibition [1]: 80%
- IC50 [2]: 631 nM

Compound: COc1ccccc1CN1CCC(CN)CC1
- inhibition [1]: 67%
- IC50 [2]: > 10000 nM

Compound: COc1ccccc1CN1CCC(CNCc2ccccc2)CC1
- inhibition [1]: 85%
- IC50 [2]: 2510 nM

Compound: CN(C)CCCNCc1ccc(Cl)c(Cl)c1
- inhibition [10]: 70%
- IC50 [2]: > 10000 nM

Compound: c1cc(CN2CCCNCCNCCCNCC2)ccc1CN1CCCNCCNCCCNCC1
- inhibition [11]: Active

Compound: CCCNCC1CCN(Cc2ccccc2C)CC1
- inhibition [10]: > 50%

Compound: Cc1ccccc1CNCC1CCN(Cc2ccccc2Cl)CC1
- inhibition [1]: 72%
- IC50 [2]: 251 nM

Compound: Clc1ccccc1CN1CCC(CNCc2c[nH]cn2)CC1
- inhibition [1]: 96%
- IC50 [2]: 1000 nM

Compound: NCC1CCN(Cc2ccccc2Cl)CC1
- inhibition [10]: 69%
- IC50 [2]: 10000 nM

Compound: Clc1ccccc1CN1CCC(CNCc2cccnc2)CC1
- inhibition [1]: 89%
- IC50 [2]: 2000 nM

Compound: Cc1cccc(CNCC2CCN(Cc3cccc(Cl)c3Cl)CC2)c1
- inhibition [1]: 74%
- IC50 [2]: 794 nM

Compound: Cc1cccc(CNCC2CCN(Cc3cccc(Cl)c3)CC2)c1
- inhibition [1]: 86%
- IC50 [2]: 2510 nM

Compound: Oc1ccc(CN2CCC(CNCc3ccccc3)CC2)cc1
- inhibition [1]: 65%
- IC50 [7]: > 31600 nM
- IC50 [8]: > 31600 nM
- IC50 [2]: > 10000 nM

Compound: CCC[C@H](C)c1cc(CN(C)C)c(O)cc1CN(C)C
- inhibition [10]: > 50%

Compound: Clc1ccccc1CN1CCC(CNCc2cccc(Cl)c2Cl)CC1
- inhibition [1]: 13%
- IC50 [2]: 2510 nM

Compound: CCc1cccc(CNCC2CCN(Cc3ccccc3OC)CC2)c1
- inhibition [1]: 81%
- IC50 [2]: 794 nM

Compound: Clc1cccc(CNCC2CCN(Cc3ccccc3Cl)CC2)c1
- inhibition [1]: 65%
- IC50 [2]: 316 nM

Compound: Clc1ccccc1CN1CCC(CNCc2ccc3ccccc3c2)CC1
- inhibition [1]: 78%
- IC50 [2]: 501 nM

Compound: Clc1ccccc1CN1CCC(CNCc2ccccc2)CC1
- IC50 [3]: 794 nM
- inhibition [4]: 103%
- inhibition [11]: Active
- inhibition [5]: 93%
- inhibition [1]: 87%
- IC50 [7]: 2000 nM
- inhibition [7]: Dose-dependent effect
- IC50 [8]: 3980 nM
- inhibition [9]: 84%
- IC50 [2]: 316 nM

Compound: Cc1ccc(CNCC2CCN(Cc3ccccc3Cl)CC2)cc1
- inhibition [1]: 62%
- IC50 [2]: 1000 nM

Compound: Cc1cccc(CNCC2CCN(Cc3ccccc3Cl)CC2)c1
- IC50 [3]: 1000 nM
- inhibition [4]: 97%
- inhibition [5]: 87%
- inhibition [6]: Active
- inhibition [1]: 63%
- IC50 [7]: 1000 nM
- inhibition [7]: Dose-dependent effect
- IC50 [8]: 3160 nM
- inhibition [9]: 73%
- IC50 [2]: 158 nM
